Reference: ChEMBL document CHEMBL1938268, “Synthesis, characterization and in vitro biological evaluation of some novel diarylsulfonylureas as potential cytotoxic and antimicrobial agents” (Bioorg Med Chem Lett, 2012)
In brackets after ≈: the same amount, converted by molar mass.

Assays:
Penicillium chrysogenum = assay: Antifungal activity against Penicillium chrysogenum NCIM 738 after 48 hrs by agar well diffusion assay; format: functional; conditions: NCIM 738, 48 h
How it was run: (§1)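 Fungal spore suspensions in sterile distilled water set to final 10⁶ CFU/mL; 0.1 mL spread on Potato-Dextrose-Agar. NCCLS agar well diffusion with NCIM standard strains: 6 mm wells given 0.1 mL compound diluted in 1% DMSO, final 16 to 512 µg/mL. Triplicate plates held 48 h at 28 0.2 °C. MIC is lowest concentration fully inhibiting growth.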

Proteus vulgaris = assay: Antibacterial activity against Proteus vulgaris NCIM 2813 after 24 hrs by agar well diffusion assay; format: functional; conditions: NCIM 2813, 24 h
How it was run: (§2)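 Agar well diffusion per NCCLS; NCIM standard strains. Nutrient agar seeded with 0.1 mL bacterial suspension in sterile 0.85% saline at 10⁵ CFU/mL. Plates in triplicate, 37 0.5 °C, 24 h. MIC taken as lowest concentration giving complete growth inhibition.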

Pseudomonas aeruginosa = assay: Antibacterial activity against Pseudomonas aeruginosa NCIM 2036 after 24 hrs by agar well diffusion assay; format: functional; conditions: NCIM 2036, 24 h; how it was run: as §2
Aspergillus niger = assay: Antifungal activity against Aspergillus niger NCIM 548 after 48 hrs by agar well diffusion assay; format: functional; conditions: NCIM 548, 48 h; how it was run: as §1
Candida albicans = assay: Antifungal activity against Candida albicans NCIM 3102 after 48 hrs by agar well diffusion assay; format: functional; conditions: NCIM 3102, 48 h; how it was run: as §1
[1] = Toxicity against Brine shrimp nauplii after 24 hrs; format: organism-based; conditions: artemia salina, in vivo; read-out: ED50
How it was run: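 Artemia salina nauplii hatched 38 h in sterile brine (sea salt 38 g/L, pH 8.5) under aeration; 10 nauplii per vial exposed to graded compound concentrations in 5 mL final volume, 37 °C, 24 h under incandescent light. Survivors counted; percent lethality versus vehicle-treated controls; ED50 from probit analysis; podophyllotoxin positive control.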

Bacillus pumilus = assay: Antibacterial activity against Bacillus pumilus NCIM 2327 after 24 hrs by agar well diffusion assay; conditions: NCIM 2327, 24 h
Bacillus subtilis = assay: Antibacterial activity against Bacillus subtilis NCIM 2063 after 24 hrs by agar well diffusion assay; format: functional; conditions: NCIM 2063, 24 h; how it was run: as §2
Klebsiella pneumoniae = assay: Antibacterial activity against Klebsiella pneumoniae NCIM 5082 after 24 hrs by agar well diffusion assay; format: functional; conditions: NCIM 5082, 24 h; how it was run: as §2
Micrococcus luteus = assay: Antibacterial activity against Micrococcus luteus NCIM 2155 after 24 hrs by agar well diffusion assay; format: functional; conditions: NCIM 2155, 24 h; how it was run: as §2
Staphylococcus aureus = assay: Antibacterial activity against Staphylococcus aureus NCIM 2079 after 24 hrs by agar well diffusion assay; format: functional; conditions: NCIM 2079, 24 h; how it was run: as §2
Escherichia coli = assay: Antibacterial activity against Escherichia coli NCIM 2065 after 24 hrs by agar well diffusion assay; format: functional; conditions: NCIM 2065, 24 h; how it was run: as §2
Aspergillus oryzae = assay: Antifungal activity against Aspergillus oryzae NCIM 643 after 48 hrs by agar well diffusion assay; format: functional; conditions: NCIM 643, 48 h; how it was run: as §1

Row | SMILES | MIC (Penicillium chrysogenum) [µg/mL] | MIC (Proteus vulgaris) [µg/mL] | MIC (Pseudomonas aeruginosa) [µg/mL] | MIC (Aspergillus niger) [µg/mL] | MIC (Candida albicans) [µg/mL] | LC50 at 24 h [1] [µg/mL] | MIC (Bacillus pumilus) [µg/mL] | MIC (Bacillus subtilis) [µg/mL] | MIC (Klebsiella pneumoniae) [µg/mL] | MIC (Micrococcus luteus) [µg/mL] | MIC (Staphylococcus aureus) [µg/mL] | MIC (Escherichia coli) [µg/mL] | MIC (Aspergillus oryzae) [µg/mL]
1 | Cc1ccc(S(=O)(=O)NC(=O)Nc2ccccc2C(=O)/C=C/c2ccccc2)cc1 | 512 (≈ 1220 µM) | 512 (≈ 1220 µM) | 512 (≈ 1220 µM) | 512 (≈ 1220 µM) | 512 (≈ 1220 µM) | 25 (≈ 59.5 µM) | 512 (≈ 1220 µM) | 512 (≈ 1220 µM) | 512 (≈ 1220 µM) | 512 (≈ 1220 µM) | 512 (≈ 1220 µM) | 512 (≈ 1220 µM) | 512 (≈ 1220 µM)
2 | Cc1ccc(/C=C/C(=O)c2ccccc2NC(=O)NS(=O)(=O)c2ccc(C)cc2)cc1 | 256 (≈ 589 µM) | 256 (≈ 589 µM) | 256 (≈ 589 µM) | 256 (≈ 589 µM) | 256 (≈ 589 µM) | 15.3 (≈ 35.2 µM) | 256 (≈ 589 µM) | 256 (≈ 589 µM) | 256 (≈ 589 µM) | 256 (≈ 589 µM) | 128 (≈ 295 µM) | 256 (≈ 589 µM) | 256 (≈ 589 µM)
3 | Cc1ccc(S(=O)(=O)NC(=O)Nc2ccccc2C(=O)/C=C/c2ccc(N(C)C)cc2)cc1 | 256 (≈ 552 µM) | 128 (≈ 276 µM) | 64 (≈ 138 µM) | 256 (≈ 552 µM) | 128 (≈ 276 µM) | 38.1 (≈ 82.2 µM) | 64 (≈ 138 µM) | 64 (≈ 138 µM) | 128 (≈ 276 µM) | 128 (≈ 276 µM) | 64 (≈ 138 µM) | 64 (≈ 138 µM) | 256 (≈ 552 µM)
4 | COc1cccc(/C=C/C(=O)c2ccccc2NC(=O)NS(=O)(=O)c2ccc(C)cc2)c1 | 128 (≈ 284 µM) | 128 (≈ 284 µM) | 128 (≈ 284 µM) | 128 (≈ 284 µM) | 128 (≈ 284 µM) | 23.2 (≈ 51.4 µM) | 128 (≈ 284 µM) | 128 (≈ 284 µM) | 128 (≈ 284 µM) | 128 (≈ 284 µM) | 128 (≈ 284 µM) | 128 (≈ 284 µM) | 128 (≈ 284 µM)
5 | COc1ccc(/C=C/C(=O)c2ccccc2NC(=O)NS(=O)(=O)c2ccc(C)cc2)cc1 | 128 (≈ 284 µM) | 128 (≈ 284 µM) | 64 (≈ 142 µM) | 128 (≈ 284 µM) | 128 (≈ 284 µM) | 28.1 (≈ 62.4 µM) | 128 (≈ 284 µM) | 64 (≈ 142 µM) | 128 (≈ 284 µM) | 128 (≈ 284 µM) | 128 (≈ 284 µM) | 128 (≈ 284 µM) | 128 (≈ 284 µM)
6 | COc1ccc(/C=C/C(=O)c2ccccc2NC(=O)NS(=O)(=O)c2ccc(C)cc2)cc1OC | 128 (≈ 266 µM) | 128 (≈ 266 µM) | 32 (≈ 66.6 µM) | 128 (≈ 266 µM) | 128 (≈ 266 µM) | 12.9 (≈ 26.8 µM) | 64 (≈ 133 µM) | 32 (≈ 66.6 µM) | 128 (≈ 266 µM) | 128 (≈ 266 µM) | 64 (≈ 133 µM) | 64 (≈ 133 µM) | 128 (≈ 266 µM)
7 | COc1ccc(/C=C/C(=O)c2ccccc2NC(=O)NS(=O)(=O)c2ccc(C)cc2)c(OC)c1 | 128 (≈ 266 µM) | 128 (≈ 266 µM) | 32 (≈ 66.6 µM) | 128 (≈ 266 µM) | 128 (≈ 266 µM) | 16 (≈ 33.4 µM) | 32 (≈ 66.6 µM) | 32 (≈ 66.6 µM) | 128 (≈ 266 µM) | 128 (≈ 266 µM) | 32 (≈ 66.6 µM) | 32 (≈ 66.6 µM) | 128 (≈ 266 µM)
8 | Cc1ccc(S(=O)(=O)NC(=O)Nc2ccccc2C(=O)/C=C/c2ccccc2O)cc1 | 256 (≈ 586 µM) | 256 (≈ 586 µM) | 512 (≈ 1170 µM) | 256 (≈ 586 µM) | 256 (≈ 586 µM) | 32.3 (≈ 74.1 µM) | 512 (≈ 1170 µM) | 512 (≈ 1170 µM) | 256 (≈ 586 µM) | 256 (≈ 586 µM) | 256 (≈ 586 µM) | 512 (≈ 1170 µM) | 256 (≈ 586 µM)
9 | Cc1ccc(S(=O)(=O)NC(=O)Nc2ccccc2C(=O)/C=C/c2cccc(O)c2)cc1 | 512 (≈ 1170 µM) | 512 (≈ 1170 µM) | 512 (≈ 1170 µM) | 512 (≈ 1170 µM) | 512 (≈ 1170 µM) | 39.3 (≈ 89.9 µM) | 512 (≈ 1170 µM) | 512 (≈ 1170 µM) | 512 (≈ 1170 µM) | 512 (≈ 1170 µM) | 512 (≈ 1170 µM) | 512 (≈ 1170 µM) | 512 (≈ 1170 µM)
10 | Cc1ccc(S(=O)(=O)NC(=O)Nc2ccccc2C(=O)/C=C/c2ccc(O)cc2)cc1 | 128 (≈ 293 µM) | 128 (≈ 293 µM) | 256 (≈ 586 µM) | 128 (≈ 293 µM) | 128 (≈ 293 µM) | 24.3 (≈ 55.7 µM) | 128 (≈ 293 µM) | 256 (≈ 586 µM) | 128 (≈ 293 µM) | 128 (≈ 293 µM) | 256 (≈ 586 µM) | 128 (≈ 293 µM) | 128 (≈ 293 µM)
11 | CCOc1cc(/C=C/C(=O)c2ccccc2NC(=O)NS(=O)(=O)c2ccc(C)cc2)ccc1O | 512 (≈ 1070 µM) | 512 (≈ 1070 µM) | 128 (≈ 266 µM) | 512 (≈ 1070 µM) | 512 (≈ 1070 µM) | 19.2 (≈ 40 µM) | 64 (≈ 133 µM) | 128 (≈ 266 µM) | 512 (≈ 1070 µM) | 512 (≈ 1070 µM) | 128 (≈ 266 µM) | 64 (≈ 133 µM) | 512 (≈ 1070 µM)
